In ChEMBL document CHEMBL4400542, “Epidermal Growth Factor Receptor-Targeted Multifunctional Photosensitizers for Bladder Cancer Imaging and Photodynamic Therapy” (J Med Chem, 2019):

Assays:
Conditions in all cases: in vivo; call rule not given here
[1] = Drug uptake in human UM-UC-3 cells xenografted in SCID mouse at 50 uCi, iv measured at 110 min post injection by PET imaging analysis
[2] = Drug uptake in human UM-UC-3 cells xenografted in SCID mouse at 50 uCi, iv administered at 24 hrs post imaging and measured at 24 to 72 post injection by PET imaging analysis; type: ADME, organism-based, UMUC3
Summary of the method: (§1)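 SCID mice (3/group) with UMUC3 tumors first given 18F-FDG (50 µCi) and imaged at 110 min. At 24 h later, 124I-labelled agent given i.v. (50, 25 or 15 µCi); microPET at 24, 48, 72 h post-injection, same bed position. Injected dose checked by well gamma counter, within ±5%.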

[3] = Drug uptake in human UM-UC-3 cells xenografted in SCID mouse at 15 uCi, iv measured at 24 to 72 post injection by PET imaging analysis; type: ADME, organism-based, UMUC3
Summary of the method: as §1

Row | SMILES | Drug uptake [1] | Drug uptake [2] | Drug uptake [3]
1 | OC[C@H]1OC(O)[C@H]([18F])[C@@H](O)[C@@H]1O (stereo partly drawn) [FLUDEOXYGLUCOSE F 18] | Not Active |  | 
2 | CCC1=C(C)c2cc3[nH]c(cc4nc(c5c6[nH]c(cc1n2)c(C)c6C(=O)C5)[C@@H](CCC(=O)NCc1cccc(C#Cc2cccc(Nc5ncnc6cc(OCCOC)c(OCCOC)cc56)c2)c1)[C@@H]4C)c(C)c3C(C)OCc1cccc([124I])c1 (stereo partly drawn) |  | Active | Active
